Here are results for five molecules from ChEMBL document CHEMBL4038321, “Design, Synthesis, and Pharmacokinetics of a Bone-Targeting Dual-Action Prodrug for the Treatment of Osteoporosis” (J Med Chem, 2017).

Series [1] is described as follows: Solubility of the compound in phosphate buffer at 2 mg/ml. In kind it is physicochemical. The procedure, abridged:
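Conjugate tested for dissolution at the dosing concentration of 2 mg/mL in PBS alone, then in PBS formulations containing surfactants (PEG400, Tween, Cremaphor). Solutions were judged by visual clarity (homogeneous versus cloudy).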

Series [2] deals with Plasma. As to the kind of experiment: Drug metabolism in Sprague-Dawley rat plasma assessed as tritium label liberation in presence of bone powder. In kind it is ADME, cell-free. The procedure, abridged: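 Tritiated conjugate was incubated in rat plasma at 37 °C. At fixed times up to 24 h the mixture was stirred with bovine bone powder to adsorb intact conjugate and any cleaved bisphosphonate. The supernatant was then scintillation counted as unbound, liberated tritium.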

Series [3] has as its system Bone. As to the kind of experiment: Drug uptake in Sprague-Dawley rat bone at 1 mg/kg, iv after 6 hrs. It is filed as ADME, organism-based, Bone element. Conditions: in vivo.
The test system of series [4] is Bone. As to the kind of experiment: Half life in iv dosed Sprague-Dawley rat bone administered as single dose using radiolabeled compound. In kind it is ADME, organism-based, Bone element. Particulars: in vivo. The procedure, abridged:
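Female Sprague Dawley rats, about 13 weeks old on receipt, got a single tail-vein bolus of 5.0 mg/kg conjugate. The dose held 8.90 µCi [3H] and 1.77 µCi [14C] label, in 10% poloxamer 188 brought to pH 8.0 with NaHCO3 and diluted 1:1 with PBS. Groups of 3 were killed at 6 h and 1, 7, 14 and 28 days. Femurs were oxidized and counted, with skeleton taken as 8% of body weight, and label loss from bone gave half-times.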

Series [5] can be described thus: Stability in rat serum assessed as parent compound remaining at 100 uM measured after 2 hrs by HPLC analysis (reference value: 93 to 97%). In kind it is ADME, cell-free. Conditions: read-out: Stability.
Series [6] deals with T1, cathepsin K (Homo sapiens, UniProt P43235).
T1 sequence (P43235 whole entry): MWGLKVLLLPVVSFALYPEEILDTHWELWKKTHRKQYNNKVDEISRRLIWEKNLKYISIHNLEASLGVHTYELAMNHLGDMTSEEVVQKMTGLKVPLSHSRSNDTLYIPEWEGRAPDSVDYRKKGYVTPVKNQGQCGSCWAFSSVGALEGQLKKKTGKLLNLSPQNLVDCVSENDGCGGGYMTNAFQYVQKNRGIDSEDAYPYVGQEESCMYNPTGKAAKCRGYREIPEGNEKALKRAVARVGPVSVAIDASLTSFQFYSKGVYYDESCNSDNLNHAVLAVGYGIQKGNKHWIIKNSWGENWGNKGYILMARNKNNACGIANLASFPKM
As to the kind of experiment: Substrate activity at recombinant human cathepsin K expressed in Escherichia coli assessed as compound cleavage at 100 uM after 3 hrs by HPLC analysis. In kind it is ADME. Particulars: read-out: Drug degradation. The procedure, abridged:
(§1)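 Human procathepsin K, recombinant from E. coli, was activated for 40 min at room temperature in 50 mM NaOAc-HOAc with 200 mM NaCl, pH 4.1. Final assay had 0.2 µM enzyme in 50 mM MES pH 5.5, 2 mM EDTA, 4 mM DTT and 0.15% chondroitin sulfate. Conjugates or the standard substrate Cbz-Leu-Arg-AMC were at 100 µM. Incubation was at 37 °C with HPLC at UV 240 nm; cleavage was taken from release of 4-aminobenzyl alcohol and its DTT adduct.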

Series [7] is described as follows: Stability in rat serum assessed as parent compound remaining at 100 uM measured after 4 hrs by HPLC analysis (reference value: 93 to 97%). In kind it is ADME, cell-free. Conditions: read-out: Stability.
Series [8] is described as follows: Stability in rat serum assessed as parent compound remaining at 100 uM measured after 24 hrs by HPLC analysis (reference value: 93 to 97%). It is filed as ADME, cell-free. Particulars: read-out: Stability.
A short description of series [9]: Stability in rat plasma assessed as parent compound remaining at 100 uM measured after 1 hr by HPLC analysis (reference value: 49 to 86%). It is filed as ADME, cell-free. Particulars: read-out: Stability.
The nature of series [10]: Stability in rat plasma assessed as parent compound remaining at 100 uM measured after 24 hrs by HPLC analysis (reference value: 49 to 86%). In kind it is ADME, cell-free. Particulars: read-out: Stability.
Series [11] deals with T1, cathepsin K. As to the kind of experiment: Substrate activity at recombinant human cathepsin K expressed in Escherichia coli assessed as compound cleavage at 100 uM after 2 hrs by HPLC analysis. Particulars: read-out: Drug degradation. It is filed as ADME. The procedure, abridged:
as §1

For series [12], the target named is T2, cathepsin K (Rattus norvegicus, UniProt O35186).
T2 sequence (O35186 whole entry): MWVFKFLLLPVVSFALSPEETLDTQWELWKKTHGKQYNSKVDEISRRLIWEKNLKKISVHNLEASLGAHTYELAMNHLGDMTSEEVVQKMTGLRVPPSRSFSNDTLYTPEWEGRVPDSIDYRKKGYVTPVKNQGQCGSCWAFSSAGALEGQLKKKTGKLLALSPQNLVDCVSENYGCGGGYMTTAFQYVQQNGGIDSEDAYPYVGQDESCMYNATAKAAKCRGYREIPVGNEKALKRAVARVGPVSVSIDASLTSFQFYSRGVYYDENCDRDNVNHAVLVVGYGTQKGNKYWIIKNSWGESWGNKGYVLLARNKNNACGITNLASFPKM
As to the kind of experiment: Substrate activity at recombinant rat cathepsin K expressed in Escherichia coli assessed as compound cleavage at 100 uM after 20 hrs by HPLC analysis. In kind it is ADME. Conditions: read-out: Drug degradation. The procedure, abridged: (§2)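 Rat cathepsin K was recombinant, expressed in E. coli, and used at 0.2 µM final in 50 mM MES pH 5.5 with 2 mM EDTA, 4 mM DTT and 0.15% chondroitin sulfate. Conjugates or the standard substrate Cbz-Leu-Arg-AMC were at 100 µM and incubated at 37 °C. Aliquots were run by HPLC at UV 240 nm. Cleavage was calculated from the appearance of 4-aminobenzyl alcohol plus its DTT-trapped adduct.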

The nature of series [13]: Stability in rat plasma assessed as parent compound remaining at 100 uM measured after 2 hrs by HPLC analysis (reference value: 49 to 86%). In kind it is ADME, cell-free. Conditions: read-out: Stability.
Series [14] in a line: Stability in rat plasma assessed as parent compound remaining at 100 uM measured after 4 hrs by HPLC analysis (reference value: 49 to 86%). It is filed as ADME, cell-free. Conditions: read-out: Stability.
The target of series [15] is T2, cathepsin K. As to the kind of experiment: Substrate activity at recombinant rat cathepsin K expressed in Escherichia coli assessed as compound cleavage at 100 uM after 1 hr by HPLC analysis. In kind it is ADME. Particulars: read-out: Drug degradation. The procedure, abridged: as §2
Series [16] can be described thus: Stability in rat serum assessed as parent compound remaining at 100 uM measured after 1 hr by HPLC analysis (reference value: 93 to 97%). It is filed as ADME, cell-free. Particulars: read-out: Stability.
Series [17] concerns the target T1, cathepsin K. As to the kind of experiment: Substrate activity at recombinant human cathepsin K expressed in Escherichia coli assessed as compound cleavage at 100 uM after 1 hr by HPLC analysis. In kind it is ADME. Particulars: read-out: Drug degradation. The procedure, abridged:
as §1

For series [18], the target named is T2, cathepsin K. As to the kind of experiment: Substrate activity at recombinant rat cathepsin K expressed in Escherichia coli assessed as compound cleavage at 100 uM after 2 hrs by HPLC analysis. Particulars: read-out: Drug degradation. It is filed as ADME. The procedure, abridged:
as §2

The test system of series [19] is Bone. As to the kind of experiment: Drug uptake in Sprague-Dawley rat bone at 0.2 uci, iv administered as single dose using 14C-labeled compound after 4 hrs. It is filed as ADME, organism-based, Bone element. Conditions: in vivo.

On to `CCOC(=O)CCCCCCN1C(=O)CC[C@@H]1/C=C/[C@@H](OC(=O)Cc1ccc(COC(=O)N[C@@H](CC(C)C)C(=O)N[C@@H](CCCNC(=N)N)C(=O)Nc2ccc(COC(=O)NCCCC(O)(P(=O)(O)O)P(=O)(O)O)cc2)cc1)C(F)(F)c1ccccc1`, for which, in series [1], the solubility entry is recorded as “Insoluble”.
With `CCCCC[C@@H](/C=C/[C@H]1[C@H](O)CC(=O)[C@@H]1C/C=C\CCCC(=O)O)OC(=O)CSCCCC(P(=O)(O)O)P(=O)(O)O`, the Drug metabolism in series [2] is given as 15%. In series [3], this molecule returned a Drug uptake of 3.5%. Moreover, the t1/2 in series [4] lay within 96 to 120 h.
As to `CC(C)C[C@H](NC(=O)OCc1ccccc1)C(=O)N[C@@H](CCCNC(=N)N)C(=O)Nc1ccc(COC(=O)NCCCC(O)(P(=O)(O)O)P(=O)(O)O)cc1`, the figures for the remaining at 2 h, 100 µM in series [5] and in [13] were 95% and 78%, respectively. Also, the metabolised at 3 h, 100 µM in [6] was 79%. The values for the remaining at 4 h, 100 µM in [7] and in series [14] were 86% and 64%, respectively. Besides, the values for the remaining at 24 h, 100 µM in [8] and in series [10] were 70% and 59%, respectively. Also, the remaining at 1 h, 100 µM in [9] came out at 78%; in series [16], 97%. Further, the metabolised at 2 h, 100 µM in series [11] was determined as 75%; in [18], 80%. Moreover, the metabolised at 20 h, 100 µM in series [12] was found to be 95%. The figures for the metabolised at 1 h, 100 µM in series [15] and in [17] were 73% and 66%, respectively.
Molecule `CCCCC[C@H](O)/C=C/[C@H]1[C@H](O)CC(=O)[C@@H]1C/C=C\CCCC(=O)NCCCC(O)(P(=O)(O)O)P(=O)(O)O` registered a Drug uptake in series [19] of 15 %ID.
Take `N=C(N)NCCC[C@H](NC(=O)[C@@H]1CCCN1C(=O)OCc1ccccc1)C(=O)Nc1ccc(COC(=O)NCCCC(O)(P(=O)(O)O)P(=O)(O)O)cc1`: the remaining at 2 h, 100 µM in series [5] was 78%; in series [13], 90%. The remaining at 4 h, 100 µM was found to be 77% in [7] and 90% in series [14]. Besides, the remaining at 24 h, 100 µM turned out to be 69% in series [8] and 65% in series [10]. In addition, the figures for the remaining at 1 h, 100 µM in [9] and in series [16] were 95% and 89%, respectively. In addition, the metabolised at 2 h, 100 µM came out at 98% in [11] and 10% in [18]. Moreover, the metabolised at 20 h, 100 µM in series [12] came out at 52%. Moreover, the metabolised at 1 h, 100 µM in series [15] came out at 5%; in series [17], 90%.
